Test results as given in paper PMC4201501 (Journal of chromatography. B, Analytical technologies in …, 2014).
Like-named read-outs stand apart in the source and are kept apart here.

How the values were obtained:
MDM2 protein = details: cited from earlier work
[1] = Autosampler stability of extracted plasma samples; type: physicochemical, mouse; details: extracted plasma sample, 4°C, 36 h
How it was run: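 Extracted mouse-plasma QC samples (1.94, 81.0, 129.6 ng/mL; IS 16.2 ng/mL) were prepared by n-hexane–dichloromethane–2-propanol (20:10:1) extraction, dried under nitrogen at 40°C, and reconstituted in ACN–water 50:50. They were injected immediately (time 0), then re-injected after 36 h at 4°C in the autosampler. Quantitation was by C18 gradient LC–positive ESI MRM, as percentage of intact compound versus time 0.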

[2] = test system: human breast and pancreatic cancers; details: cited from earlier work
[3] = Stability of stock solutions at room temperature; type: physicochemical; details: stock solution in acetonitrile, room temperature (25°C), at least 24 h
How it was run: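 Primary stock solutions (10 mM in acetonitrile) of test compound and internal standard were held at room temperature (25°C) for 6, 12 and 24 h before analysis.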

[4] = type: in vivo, CD-1 mice; details: CD-1, mouse, plasma, 40 mg/kg
[5] = Stability of SP-141 in mouse plasma; type: in vitro ADME; details: for percentage of intact compound remaining after three freeze-thaw cycles: three freeze-thaw cycles (-20°C/room temperature)

COc1ccc2[nH]c3c(-c4cccc5ccccc45)nccc3c2c1 [SP-141, 6-methoxy-1-(naphthalen-1-yl)-9H-pyrido[3,4-b]indole]
binding to the MDM2 protein (MDM2 protein): directly binds
percentage of intact compound in the autosampler ([1]; 1.94 ng/mL): 96.3% ± 2.7%
percentage of intact compound in the autosampler ([1]; 81.0 ng/mL): 98.5% ± 3.1%
percentage of intact compound in the autosampler ([1]; 129.6 ng/mL): 96.8% ± 0.6%
potency against human breast and pancreatic cancers [2]: high potency
toxicity at doses leading to tumor regression [2]: without any observable toxicity
stability of stock solution [3]: stable
AUC(0-inf) ([4]; ip): 13200 ng·h/mL
AUC(0-t) ([4]; ip): 12600 ng·h/mL
Cmax ([4]; ip): 4420 ng/mL
Tmax ([4]; ip): 10 min
concentration at 10 min ([4]; ip): 4420 ng/mL
concentration at 24 h ([4]; ip): < 150 ng/mL
half-life ([4]; ip): 107 min
AUC(0-inf) ([4]; iv): 8540 ng·h/mL
AUC(0-t) ([4]; iv): 8340 ng·h/mL
Cmax ([4]; iv): 5530 ng/mL
concentration at 5 min ([4]; iv): 5530 ng/mL
concentration at 24 h ([4]; iv): < 20 ng/mL
half-life ([4]; iv): 58.8 min
percentage of intact compound remaining after three freeze-thaw cycles ([5]; 1.94 ng/mL): 96.4% ± 0.6%
percentage of intact compound remaining after three freeze-thaw cycles ([5]; 81.0 ng/mL): 96.2% ± 2.4%
percentage of intact compound remaining after three freeze-thaw cycles ([5]; 129.6 ng/mL): 99.3% ± 2.5%
compound remained intact after 24-h storage ([5]; 4°C, 24 h, all QC concentrations): more than 95.3%
stability in plasma at room temperature ([5]; 25°C, up to 24 h, prior to extraction): relatively stable
compound remaining after 24-h incubation ([5]; 37°C, 24 h, all QC concentrations): more than 83.0%
intact drug remained after storage for 4 weeks ([5]; −80°C, 4 weeks, all concentrations tested): more than 92.2%

COc1ccc2c(c1)[nH]c1c(-c3ccc4ccccc4c3)nccc12 [SP-157, 7-methoxy-1-(naphthalen-2-yl)-9H-pyrido[3,4-b]indole, reference compound]
stability of stock solution [3]: stable
